Data reported in ChEMBL document CHEMBL5154772, “Biological Investigation of a Water-Soluble Isoginkgetin-Phosphate Analogue, Targeting the Spliceosome with In Vivo Antitumor Activity” (J Med Chem, 2022).

Legend:
[1] = Toxicity in C57BL/6 mouse assessed as change in spleen weight at 500 mg/kg, ip administered as single dose and measured after 15 days (reference value: 0.1 to 0.2 g); assay type: organism-based; conditions: in vivo, 360 h, time 15 day
Summary of the method: (§1)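 Female C57BL/6 mice given one IP injection of 100 µL, at 50, 100, 250 or 500 mg/kg in sterile PBS, two mice per dose; PBS-injected controls. Behaviour checked right after and at 30 min. Body weight recorded every 2–3 days for 15 days, then liver, spleen and kidneys weighed.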

[2] = Cmax in C57BL/6J mouse at 0.711 mg/kg, iv administered as single dose measured up to 24 hrs; assay type: ADME, organism-based; parameters: time < 24 hrs, dose 0.711 mg/kg, route iv; conditions: in vivo
Summary of the method: (§2)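 Single intravenous dose. Mice were male C57BL/6J, 12 per route; tail-vein blood was collected under sodium heparin, with 3 mice sampled at each pair of times (0.083/2, 0.25/4, 0.5/8, 1/24 h). Dogs were male beagles (n=3); jugular blood was collected under K2 EDTA predose and at 0.083, 0.25, 0.5, 1, 2, 4, 6, 8 and 24 h. Plasma was prepared from the samples.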

[3] = Metabolic stability in human liver microsomes assessed as parent compound remaining incubated for 45 mins in presence of NADPH by HPLC-MS/MS analysis; assay type: ADME, Microsome; conditions: read-out: Stability
Summary of the method: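 Incubation with mouse or human liver microsomes for 45 min, with or without NADPH. Remaining parent compound was quantified over time by HPLC-MS/MS and expressed as % remaining; intrinsic clearance is given in μL/min/mg protein.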

[4] = Toxicity in C57BL/6 mouse assessed as change in kidney weight at 250 mg/kg, ip administered as single dose and measured after 15 days (reference value: 0.3 g); assay type: organism-based; conditions: in vivo, 360 h, time 15 day; summary of the method: as §1
[5] = target: Histamine H2 receptor (Homo sapiens) (UniProt P25021); experiment: Antagonist activity at HRH2 (unknown origin) at 10 uM; assay type: functional; parameters: scale not given: the % may be the effect or the level left; conditions: filed as antagonist
Chain of Histamine H2 receptor (Homo sapiens) (P25021 whole entry): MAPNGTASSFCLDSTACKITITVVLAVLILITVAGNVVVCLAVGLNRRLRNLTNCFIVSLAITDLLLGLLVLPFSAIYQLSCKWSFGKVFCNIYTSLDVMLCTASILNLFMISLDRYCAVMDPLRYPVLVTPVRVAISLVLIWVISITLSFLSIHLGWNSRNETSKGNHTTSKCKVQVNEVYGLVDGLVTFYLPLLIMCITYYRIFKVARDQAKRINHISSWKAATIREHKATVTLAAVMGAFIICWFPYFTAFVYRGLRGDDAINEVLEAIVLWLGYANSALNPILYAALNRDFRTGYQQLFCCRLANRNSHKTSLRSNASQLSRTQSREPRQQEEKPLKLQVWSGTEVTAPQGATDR
Summary of the method: (§3)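 Single-concentration safety screen at 10 μM across a 47-target panel. GPCRs were run in antagonist mode and enzymes in inhibitor mode.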

[6] = Antitumour activity against mouse wild type MCA-205 cells implanted in C57BL/6 mouse assessed as tumor size by measuring cell killing at 5 mg/kg, IT administered starting from day 7 post inoculation and thrice a week for 2 weeks; assay type: functional
Summary of the method: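 Female C57BL/6 mice (6 weeks old) given subcutaneous MCA205 WT fibrosarcoma in the right flank. From day 7 after inoculation, 5 mg/kg given intratumorally three times per week for two weeks; untreated controls. Tumour area recorded every 3–4 days until ethical endpoints, then tumour size at killing. Groups compared by one-way ANOVA.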

[7] = Cmax in Beagle dog at 26.76 mg/kg, iv administered as single dose measured up to 24 hrs; assay type: ADME, organism-based, Canis lupus familiaris; parameters: time < 24 hrs, dose 26.76 mg/kg, route iv; conditions: in vivo; summary of the method: as §2
[8] = Total clearance in Beagle dog at 26.76 mg/kg, iv administered as single dose measured up to 24 hrs; assay type: ADME, organism-based, Canis lupus familiaris; conditions: in vivo; summary of the method: as §2
[9] = target: Delta-type opioid receptor (Homo sapiens) (UniProt P41143); experiment: Antagonist activity at OPRD1 (unknown origin) at 10 uM; assay type: functional; parameters: scale not given: the % may be the effect or the level left; conditions: filed as antagonist; summary of the method: as §3
Chain of Delta-type opioid receptor (Homo sapiens) (P41143 whole entry): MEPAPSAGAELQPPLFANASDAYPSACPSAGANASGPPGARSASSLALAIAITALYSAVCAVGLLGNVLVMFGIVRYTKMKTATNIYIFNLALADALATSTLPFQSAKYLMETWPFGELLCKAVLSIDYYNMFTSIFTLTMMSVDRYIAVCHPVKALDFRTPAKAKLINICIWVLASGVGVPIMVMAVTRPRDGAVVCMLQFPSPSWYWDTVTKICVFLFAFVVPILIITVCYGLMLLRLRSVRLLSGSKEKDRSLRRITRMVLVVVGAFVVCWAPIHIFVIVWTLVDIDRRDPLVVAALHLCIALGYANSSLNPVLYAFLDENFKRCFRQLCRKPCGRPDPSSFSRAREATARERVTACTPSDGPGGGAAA

[10] = test system: HUVEC; experiment: Antiproliferative activity against human HUVEC cells assessed as decrease in cell viability at 10 uM measured after 72 hrs by MTT based colorimetric assay; assay type: functional
[11] = target: 3',5'-cyclic-AMP phosphodiesterase 4D (Homo sapiens) (UniProt Q08499); experiment: Inhibition of PDE4D2 (unknown origin) at 10 uM; summary of the method: as §3
Chain of 3',5'-cyclic-AMP phosphodiesterase 4D (Homo sapiens) (Q08499 whole entry): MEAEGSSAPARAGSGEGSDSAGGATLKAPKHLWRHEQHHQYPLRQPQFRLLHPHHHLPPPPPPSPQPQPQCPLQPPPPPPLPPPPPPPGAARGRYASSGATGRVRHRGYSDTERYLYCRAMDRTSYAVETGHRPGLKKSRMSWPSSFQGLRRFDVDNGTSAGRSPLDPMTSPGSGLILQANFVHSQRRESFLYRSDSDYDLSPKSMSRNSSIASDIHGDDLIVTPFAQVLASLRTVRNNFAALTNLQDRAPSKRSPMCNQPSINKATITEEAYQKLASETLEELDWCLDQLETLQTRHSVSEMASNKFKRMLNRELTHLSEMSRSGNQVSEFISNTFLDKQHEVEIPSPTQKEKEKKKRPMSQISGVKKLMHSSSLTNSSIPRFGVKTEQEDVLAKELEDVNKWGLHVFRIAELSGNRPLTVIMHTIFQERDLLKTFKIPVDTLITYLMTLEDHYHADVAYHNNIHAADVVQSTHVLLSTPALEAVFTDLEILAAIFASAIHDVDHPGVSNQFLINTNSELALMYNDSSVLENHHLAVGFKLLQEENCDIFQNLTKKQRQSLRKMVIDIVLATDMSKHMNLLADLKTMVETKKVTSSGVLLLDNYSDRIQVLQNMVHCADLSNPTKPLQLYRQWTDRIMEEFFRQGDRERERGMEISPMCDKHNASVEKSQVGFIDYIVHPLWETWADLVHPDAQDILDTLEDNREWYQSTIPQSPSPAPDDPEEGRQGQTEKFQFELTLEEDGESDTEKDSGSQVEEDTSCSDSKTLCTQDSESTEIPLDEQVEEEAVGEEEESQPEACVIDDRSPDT

[12] = Plasma protein binding in human assessed as unbound fraction at 2 uM by rapid equilibrium dialysis based LC-MS/MS analysis; assay type: ADME, cell-free
Summary of the method: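 Binding was measured at 2 μM in triplicate by rapid equilibrium dialysis (8K MWCO). Quantification was by UPLC-MS/MS on a phenyl column in positive ESI MRM mode (m/z 727>567), with an ammonium formate pH 5 / 1,5-DMHA mobile phase at 50 °C. Both unbound fraction (fu) and % bound are reported.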

For `COc1ccc(-c2cc(=O)c3c(O)cc(OP(=O)([O-])[O-])c(-c4cc(-c5cc(=O)c6c(O)cc(OP(=O)([O-])[O-])cc6o5)ccc4OC)c3o2)cc1.[Na+].[Na+].[Na+].[Na+]`, the Activity [1] was 0.1 g, the Cmax [2] was 0.323 µg/mL and the remaining at 0.75 h [3] was 60.8%. It also gave an Activity [4] of 0.1 g, an Activity [5] of 40% and an Activity [6] of 50%. It also gave a Cmax [7] of 272 µg/mL, a clearance [8] of 0.69 mL/min/kg and an Activity [9] of 53%. For the same compound, the Activity [10] was 25%, the inhibition [11] was 87.2% and the fraction unbound at 2 µM [12] was 0.02.
